The results in this text go back to PubChem BioAssay.

As usually defined, the viability is a read-out of living cells in per cent, often relative to untreated cells. Usually inhibition stands for how much of the control response was suppressed.

A number with no mark means an inactive call. Records with an inconclusive call do not appear. Active and inactive are the calls of the source.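 The calls were made as follows, unless noted: active = inhibition over a set limit, the all-compound mean plus 3 SD, in both replicate runs; inconclusive = over that limit in just one replicate run; inactive = at or under that limit in both runs.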

Test [1] is described as follows: S. cerevisiae growth inhibition in permissive medium (OD615), pilot counter-assay for S. cerevisiae lifespan shortening project, permissive growth control (AID 705;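 active = growth inhibition above 25% in both replicates, a cutoff set 3 SD above the mean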). Particulars: OD615, 24 h, at 10 µM, stronger effect = higher value. Put shortly:
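assay system = Saccharomyces cerevisiae strain carrying genetically modified DeaD replicative-lifespan system | medium = SC raffinose/galactose permissive medium | dosing = 10 µM single dose, 0.25% DMSO | schedule = 24 h compound exposure at 30 °C after 4 h pre-growth | measured by = OD at 615 nm | read-out basis = growth inhibition from lowered OD615 after 24 h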

Test [2] can be described thus: S. cerevisiae growth inhibition in restrictive medium, OD615, pilot screen, restrictive growth control, yeast lifespan reduction project (AID 706;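 active = growth inhibition above a set limit, 3 SD over mean compound inhibition, in both replicates, cut at about 43% in these data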;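 also: modified DeaD lifespan yeast strain shifted to restrictive glucose medium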). Particulars: OD615, 48 h, at 10 µM, stronger effect = higher value. In short, it runs like this:
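Buffer or medium: CSMM-D glucose medium. Material: genetically modified Saccharomyces cerevisiae, DeaD replicative lifespan assay strain. Times: 48 h compound exposure at 30 °C. Measured by: optical density at 615 nm.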

Test [3] in a line: doxorubicin toxicity protection in MRP-1 cells – H69AR cells, CellTiter-Glo, duplicate, MRP-1 activator project, pilot screen (AID 807;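 active = viability increase at or above a cutoff of the median across tested compounds plus 3 SD, cut at about 8.5% in these data, passing the limit was not always enough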;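 also: compound pretreatment 18-22 h then 72 h combined with doxorubicin; 0% = doxorubicin alone and 100% = vehicle without doxorubicin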). Particulars: H69AR viability with doxorubicin, CellTiter-Glo luminescence; at 10 µM; stronger effect = higher value. A general note: ATP-based viability assays read luminescence as a measure of living cells.
Test [4] is described as follows: viability of HCT116 without oncogenic beta-catenin – human colon tumor cells, pilot screen (AID 823;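 active = cell viability at or below a set limit in both duplicate runs, the limit being the all-compound median minus 4 SD, cut at about 23% in these data, passing the limit was not always enough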;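 also: 0% = wells killed by 20 µM Hyamine and 100% = untreated DMSO cell wells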). Particulars: HCT116 beta-catenin knockout viability, CellTiter-Glo, 60 h; at 10 µM; stronger effect = lower value.
Test [5] can be described thus: RAM pathway blockade in budding yeast – dse1pr::URA3 reporter, 5-FOA selection, pilot screen (AID 869).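 Also: 0% = DMSO wells with no growth and 100% = 10 µM 1-NA-PP1 with full growth; RAM network block rescues cells from 5-FOA so hits raise OD615 growth.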 The following applies: S. cerevisiae dse1pr::URA3 5-FOA growth, OD615, 2 d; at 10 µM; stronger effect = higher value; strain carries analog-sensitive mutant Cbk1 kinase.
Test [6] in a line: RAM signaling pathway blockade in yeast – S. cerevisiae, Pdr1DBD-CYC8 efflux-inhibited sensitized strain, primary screen (AID 1298;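 active = RAM network inhibition above 8.4% in each of two replicates, 3 SD over the compound average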;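 also: 0% = DMSO untreated cells without growth and 100% = 10 µM 1-NA-PP1 full growth; higher means more yeast growth rescued from 5-FOA killing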). The following applies: S. cerevisiae cbk1-as DSE1-URA3 strain, 5-FOA growth OD615, 2 d; at 50 µM; stronger effect = higher value.
A short description of test [7]: viability of PTEN-null HCT116 cells – cell-based, HCT116 clonal line, CellTiter-Glo, pilot screen (AID 824;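 active = viability at or below 27.92% in each of two runs, the all-compound median minus 4 SD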;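 also: 0% = 20 µM Hyamine control and 100% = vehicle cell control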). The following applies: HCT116 PTEN-deleted viability, 60 h, at 10 µM, stronger effect = lower value.

Take `COCCn1c(=O)[nH]c2cc(C(=O)NCCN3CCN(c4ccccc4F)CC3)ccc2c1=O`: the figures for the growth inhibition in test [1] and in test [2] were 0.575% and 4.3%, respectively. Also, the viability increase in test [3] was -1.27%. Moreover, the viability in test [4] was 94.3%. Also, the inhibition in test [5] was 1.31%. In test [6], the RAM network inhibition is 9.5%.

Turning to `CCN(CC)S(=O)(=O)c1cc(Br)ccc1OC`, the growth inhibition was 9.34% in test [1] and -11.1% in test [2]. The viability increase in test [3] was -4.03%. Moreover, in test [4], the viability was 94.8%. The inhibition in test [5] is 0.72%. The RAM network inhibition in test [6] was 1.97%.

As for `O=c1[nH]n(-c2ncnc3c2cnn3-c2ccccc2)c(=O)c2ccccc12`, the values for the growth inhibition in test [1] and in test [2] were -3.32% and 13.1%, respectively. Moreover, the viability increase in test [3] was -2.9%. Also, in test [4], the viability was 101%. Also, the inhibition in test [5] was 1.52%. In addition, the RAM network inhibition in test [6] was 2.07%.

Take `CCCn1cc(S(=O)(=O)CC(=O)N2CCc3ccccc32)c2ccccc21`: the growth inhibition in test [1] was -14.9%; in test [2] it was -8.48%. In addition, the viability increase in test [3] is -5.64%. For the same compound, the viability in test [4] is 96.9%. Besides, in test [5], the inhibition was 4.21%. Further, in test [6], the RAM network inhibition is 5.15%.

Consider `CC1Cc2ccccc2N1C(=O)CCS(=O)(=O)c1cccc2nonc12` (stereo unspecified), for which the figures for the growth inhibition in test [1] and in test [2] were 8.09% and 10.7%, respectively. Also, the viability increase in test [3] is -6.45%. Besides, the viability in test [4] is 85.7%. Moreover, the inhibition in test [5] was 0.56%. Also, the RAM network inhibition in test [6] is 3.48%.

`CCCSc1nc(N)c2c3c(sc2n1)CN(C)CC3`: the figures for the growth inhibition in test [1] and in test [2] were -25% and -3.27%, respectively. The viability increase in test [3] is -2.7%. Besides, the viability in test [4] was 80.9%. In test [5], the inhibition was 1.02%. Moreover, the RAM network inhibition in test [6] was 6.8%.

`CCOc1cc(C2C(C(=O)c3ccco3)=C(O)C(=O)N2CCc2ccccc2)ccc1O` (stereo unspecified): the growth inhibition in test [1] was -35.8%; in test [2] it was -4.2%. In test [3], the viability increase is -1.77%. Further, the viability in test [4] was 97.2%. For the same compound, in test [5], the inhibition is 4.93%. Besides, the RAM network inhibition in test [6] was 4.16%.

Take `O=C(Nc1ccc2c(c1)OCCO2)c1ccc(NC(=O)C2CCCO2)cc1` (stereo unspecified): the results for the growth inhibition in test [1] and in test [2] were -10.9% and -3.79%, respectively. In addition, the viability increase in test [3] was -0.87%. Further, the viability in test [4] was 72.7%. The inhibition in test [5] was 2.04%. Moreover, the RAM network inhibition in test [6] is 3.27%.

As to `CCO/C=N/c1c(C#N)c(CC#N)nn1-c1ccccc1`, the growth inhibition is -13.5% in test [1] and 2.31% in test [2]. Further, the viability increase in test [3] is -1.36%. Moreover, the viability in test [4] was 94.6%. In test [5], the inhibition is 2.31%. In addition, the RAM network inhibition in test [6] was 1.41%.

For the compound `CCC(=O)N1CCc2cc(Br)cc(S(=O)(=O)N3CCN(c4ccccn4)CC3)c21`, the growth inhibition in test [1] is -6.54%; in test [2], -9.5%. Further, the viability increase in test [3] was -2.05%. For the same compound, in test [4], the viability is 101%. The inhibition in test [5] is 0.44%. In addition, in test [6], the RAM network inhibition was 9.66%.

Turning to `COC(=O)c1cn(NC(=O)c2cnccn2)c(=O)c2ccccc12`, the growth inhibition was -5.4% in test [1] and 16.9% in test [2]. The viability increase in test [3] is 2.86%. Moreover, the viability in test [4] is 27.8%. Also, the inhibition in test [5] was 1.15%. Moreover, in test [6], the RAM network inhibition was -0.31%.

Regarding `Cc1cc(C)nc(/N=c2/ssnc2Cl)c1`, the growth inhibition was 100% (active) in test [1] and 89.9% (active) in test [2]. Also, the viability increase in test [3] is -7.78%. Further, the viability in test [4] is 30.8%. Besides, the inhibition in test [5] was 1.81%. The RAM network inhibition in test [6] was -2.52%.

As for `Cc1ccc(C)c(NC(=O)CSc2nnc(-c3ccncc3)n2N)c1`, the growth inhibition in test [1] was 5.02%; in test [2], -0.075%. Besides, the viability increase in test [3] was -4.65%. For the same compound, in test [4], the viability was 103%. The inhibition in test [5] was 0.06%. Besides, the RAM network inhibition in test [6] is -0.98%.

Regarding `CCCCCn1c(CNC(=O)COC)nc2ccccc21`, the growth inhibition is -2.62% in test [1] and -2.4% in test [2]. The viability increase in test [3] was -2.9%. Besides, the viability in test [4] is 95.4%. In test [5], the inhibition is 0.855%. In test [6], the RAM network inhibition was 2.97%.

For `NC(=O)C1CCN(c2nc(C3CC3)nc3c2nnn3Cc2ccccc2Cl)CC1`, the results for the growth inhibition in test [1] and in test [2] were -11.9% and -3.43%, respectively. Besides, the viability increase in test [3] was -6.11%. For the same compound, the viability in test [4] was 84.4%. The inhibition in test [5] is 3.41%. Moreover, the RAM network inhibition in test [6] was 0.99%.

For `O=C(CCCOc1ccccc1)Nc1nnc(C2CCCO2)s1` (stereo unspecified), the growth inhibition in test [1] was -23.6%; in test [2], -3.93%. The viability increase in test [3] is -2.89%. Besides, in test [4], the viability was 102%. The inhibition in test [5] was 3.7%. Moreover, the RAM network inhibition in test [6] was 8.72%.

For the compound `Cn1c(Cn2c(=O)sc3ccccc32)nnc1SCc1ccc(F)cc1`, the growth inhibition in test [1] was -7.12%; in test [2] it was -5.41%. Moreover, the viability increase in test [3] was -4.85%. In test [4], the viability was 23.7% (active). In addition, the inhibition in test [5] was 2.8%. For the same compound, the RAM network inhibition in test [6] is 16.2% (active).

For `CCOC(=O)N1CCN(C(=O)CNS(=O)(=O)c2cccs2)CC1`, the growth inhibition in test [1] was 7.6%; in test [2], 1.46%. The viability increase in test [3] was -2.69%. The viability in test [4] is 93.3%. Moreover, the inhibition in test [5] is 0.785%. Further, the RAM network inhibition in test [6] is 2.76%.

Take `Cn1nnc2c(NCc3ccco3)nccc21`: the growth inhibition in test [1] is -26%; in test [2], -1.62%. Also, the viability increase in test [3] was -4.4%. The viability in test [4] is 96.6%. For the same compound, the inhibition in test [5] was 3.05%. Besides, the RAM network inhibition in test [6] was 0.93%.

As to `O=C1CC(N2CCN(Cc3ccc4c(c3)OCO4)CC2)C(=O)N1Cc1ccc(N2CCCC2=O)cc1` (stereo unspecified), the growth inhibition was -28.2% in test [1] and -0.61% in test [2]. The viability increase in test [3] was -1.61%. The viability in test [4] is 90.3%. Besides, the inhibition in test [5] was 2.29%. Besides, the RAM network inhibition in test [6] was 7.63%.

With `CC(C)CC(NC(=O)C1CCC(C)CC1)C(=O)Nc1cccnc1` (stereo unspecified), the growth inhibition is -8.21% in test [1] and -12.6% in test [2]. Moreover, the viability increase in test [3] was -3.68%. For the same compound, the viability in test [7] is 89.5%. In addition, the inhibition in test [5] was 0.035%. For the same compound, in test [6], the RAM network inhibition was 0.05%.
